TRPC4 PAM – allosteric potentiators of mouse TRPC4 channel. B-score at 10 µM. HEK293 TRPC4beta/mu-opioid, DAMGO EC20, Fluo-4 Ca2+ flux; hits give high values. Q9QUQ5. actives 0.42% (n = 310,000);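 active = B-score of calcium response area above 5 SD of library B-scores, with initial fluorescence ratio within 5 SD of library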;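 note: B-score of integrated fluorescence ratio over time as area under calcium response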
TRPC6 activator – activators of mouse TRPC6 channel | Q61143 | HEK293-TRPC6 membrane potential dye fluorescence; hits give high values | B-score at 10 µM | actives 0.13% (n = 310,000);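 active = B-score of the integrated fluorescence ratio above library mean plus 3 SD, and starting fluorescence ratio within library mean plus 5 SD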;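 note: higher score means more depolarization so channel activation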
Target sequence (Q61143 whole entry, looked up): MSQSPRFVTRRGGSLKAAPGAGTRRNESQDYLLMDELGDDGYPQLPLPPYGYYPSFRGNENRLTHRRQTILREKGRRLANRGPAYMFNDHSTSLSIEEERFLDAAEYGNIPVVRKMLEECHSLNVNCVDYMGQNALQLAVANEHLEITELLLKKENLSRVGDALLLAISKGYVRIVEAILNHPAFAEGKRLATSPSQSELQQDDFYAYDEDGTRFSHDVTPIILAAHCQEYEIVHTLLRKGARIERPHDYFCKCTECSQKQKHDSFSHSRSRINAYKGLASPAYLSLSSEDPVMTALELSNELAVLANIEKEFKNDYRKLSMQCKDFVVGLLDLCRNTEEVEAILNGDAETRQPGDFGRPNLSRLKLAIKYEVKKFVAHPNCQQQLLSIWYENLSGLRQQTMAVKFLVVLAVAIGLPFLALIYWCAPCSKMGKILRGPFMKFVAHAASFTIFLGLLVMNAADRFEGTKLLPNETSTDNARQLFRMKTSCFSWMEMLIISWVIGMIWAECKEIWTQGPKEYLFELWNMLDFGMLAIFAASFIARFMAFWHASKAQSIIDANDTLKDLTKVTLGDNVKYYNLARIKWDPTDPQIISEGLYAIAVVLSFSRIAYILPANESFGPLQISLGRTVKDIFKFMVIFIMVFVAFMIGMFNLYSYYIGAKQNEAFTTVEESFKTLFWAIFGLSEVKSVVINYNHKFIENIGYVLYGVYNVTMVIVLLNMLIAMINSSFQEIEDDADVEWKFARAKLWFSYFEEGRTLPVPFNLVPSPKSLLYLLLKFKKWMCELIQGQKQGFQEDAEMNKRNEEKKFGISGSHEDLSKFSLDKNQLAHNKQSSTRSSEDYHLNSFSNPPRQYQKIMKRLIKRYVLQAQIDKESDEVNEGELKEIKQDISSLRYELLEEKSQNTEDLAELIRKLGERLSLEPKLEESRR
TRPC4 inh – TRPC4 (mouse) channel inhibition. B-score at 10 µM. HEK293 TRPC4beta/mu-opioid, DAMGO-evoked Fluo4 calcium flux; hits give low values. actives 0.39% (n = 300,000);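 active = B-score over 3 SD under the library average, no early fluorescence shift, positive overall ratio signal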
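Signal: kinetic Fluo4 fluorescence imaging of calcium influx. Material: stable TRPC4beta/mu-opioid receptor HEK293 cells. Probe or stimulus: DAMGO in two steps, submaximal then maximal.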
TRPC6 inh – blocks the mouse TRPC6 cation channel; Q61143; HEK293-TRPC6, membrane potential dye, ACh-evoked depolarization; hits give low values; B-score at 10 µM; actives 1.1% (n = 310,000);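 active = B-score under library mean minus 3 SD, initial fluorescence not abnormally high, positive integrated signal ratio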;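 note: B-score derived from integrated fluorescence ratio over the kinetic read; more negative B-score means stronger inhibition of depolarization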
TRPC4 act – TRPC4 (mouse) channel activation; HEK293 TRPC4beta/mu-opioid, Fluo4 calcium fluorescence; hits give high values; AID 2237; Q9QUQ5; actives 0.49% (n = 310,000); B-score at 10 µM;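 active = B-score above 5 SD of library B-scores, and initial fluorescence ratio not above library mean plus 5 SD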;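 note: positive B-score marks a calcium rise read as TRPC4 activation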
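Material: TRPC4beta and mu-opioid receptor HEK293 stable cells | Incubation: 45 min room-temperature Fluo4 loading, 110 s read | Detection: Kinetic Fluo4 calcium fluorescence | Measure: Integrated baseline-normalised fluorescence ratio, converted to per-well B score | Benchmarks: Low control buffer alone, high control maximal DAMGO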
* hit, by the source's call; i = inactive. An excerpt weighted towards active compounds, which were near 2.3% of everything screened.

SMILES | TRPC4 PAM | TRPC6 activator | TRPC4 inh | TRPC6 inh | TRPC4 act
CCOC(=O)C1(CC2CC2)CCN(Cc2ccc(O)c(Cl)c2)CC1 | i | i | -7* | i | 75*
CCCCCCc1c(O)nc(SCCN(C)C)[nH]c1=O | i | i | i | i | 65*
Cc1cc(OCCNCCO)cc(C)c1Cl | 26* | i | i | i | 94*
Cc1cc(Br)cc2c(C(=O)NCC3CCCO3)cc(-c3cccs3)nc12 (stereo not drawn) | i | i | i | i | i
CC1CC(C)CN(CCCNS(=O)(=O)c2ccc3c(c2)CCN3C(=O)C2CC2)C1 (stereo not drawn) | i | i | i | i | 66*
COC(=O)CC(N)c1ccc(Br)cc1 (stereo not drawn) | i | i | i | i | i
COc1ccc(OC)c(CC(NC(C)=O)C(=O)NC2CCN(c3nc(OC)nc(OC)n3)CC2)c1 (stereo not drawn) | i | i | i | i | i
CCOc1ccccc1O[C@H](c1ccccc1)[C@H]1CNCCO1 | i | i | i | i | 161*
C=CCNC(=S)N1CCN(c2ncc(C(F)(F)F)cc2Cl)CC1 | 11* | i | i | i | i
Cn1c(=O)c2sccc2n2c(CCCC(=O)Nc3ccccc3)nnc12 | i | i | i | i | i
Clc1ccc(C[n+]2cc(-c3ccccc3)n3c2CCC3)cc1Cl | i | i | -6* | i | i
Clc1ccccc1C1CC(c2ccccc2)=Nc2ccccc2N1 (stereo not drawn) | 10* | i | i | i | i
COc1ccc(NS(=O)(=O)c2ccc(NS(=O)(=O)c3cccs3)cc2)cc1 | i | i | i | i | i
Cc1cc(NC(=O)CSCC(=O)Nc2ccc(Cl)c(C(F)(F)F)c2)no1 | i | i | -5* | i | i
Cc1cccc(NC(=S)NCC(c2cccnc2)N(C)C)c1C (stereo not drawn) | i | i | i | i | 101*
COc1ccc(NS(=O)(=O)c2cc(NC(=O)[C@@H](NC(=O)c3ccccc3)C(C)C)ccc2C)cc1 | i | i | i | i | i
CCc1ccc(N(C(=O)c2snc(C(N)=O)c2N)C(C(=O)NC2CCCC2)c2ccncc2)cc1 (stereo not drawn) | i | i | i | i | i
Cc1ccc(C(=O)NC(=S)NNC(=O)c2ccccc2[N+](=O)[O-])cc1 | i | i | i | i | 53*
O=C(Nc1ccc(N2CCCC2)cc1)c1ccc(Cl)cc1Cl | i | i | i | i | i
O=C(NCCN1CCOCC1)c1sc2ccccc2c1Cl | i | i | i | i | i
CCOC(=O)c1cn(Cc2c(C)c(C)c(C)c(C)c2C)nn1 | i | i | i | i | i
CCN1CCCC1CNCc1cccc(OC)c1OCc1ccc(F)cc1 (stereo not drawn) | i | i | i | i | 58*
CCCCNCc1cc(Cl)c(OCCC)c(OCC)c1 | i | i | -7* | i | i
COc1cccc(-n2c(=O)n(Cc3ccccc3)c(=O)c3[nH]cnc32)c1C | i | i | i | i | i
Cc1ccc2cc(C(c3nnnn3C3CCCC3)N3CCOCC3)c(=O)[nH]c2c1C (stereo not drawn) | i | i | i | i | i
SMILES | TRPC4 PAM | TRPC6 activator | TRPC4 inh | TRPC6 inh | TRPC4 act
O=C1CSC(=Nc2ccc(Cl)cc2)N1Cc1ccco1 | i | i | i | i | i
O=C(C1CCN(c2nnc(-n3cccc3)s2)CC1)N1CCN(Cc2ccc3c(c2)OCO3)CC1 | i | i | i | i | i
O=C(COc1cccc2ccccc12)N/N=C/c1ccccc1OCc1ccc(C(=O)O)cc1 | i | i | -5* | i | i
Cc1cccc(OCC(=O)N(C)CCc2ccccn2)c1 | i | i | i | i | 54*
CCn1cc[n+](C)c1P(c1ccccc1)c1ccccc1 | i | i | -5* | i | 51*
CCCCn1c(SCC(=O)OCC)nc2c(sc(=S)n2-c2ccccc2OC)c1=O | i | i | -6* | i | i
O=C(O)CC12CC3CC(C1)CC(n1ncc(NCc4ccc5c(c4)OCO5)c(Cl)c1=O)(C3)C2 | i | i | i | i | i
CC(CNC(=O)CCn1ccc2cc(S(=O)(=O)N3CCCC3)ccc21)c1ccccc1 (stereo not drawn) | i | i | i | i | i
CN1CCN(S(=O)(=O)c2ccc(NC(=O)c3cccc(F)c3)cc2)CC1 | i | i | i | i | i
CC(=O)c1ccc(NC(=O)CNCC(c2ccccc2)N(C)C)cc1 (stereo not drawn) | i | i | i | i | i
Cc1cc(C)nc(NS(=O)(=O)c2ccc(NS(=O)(=O)c3ccsc3)cc2)n1 | i | i | i | i | i
CC(=O)c1cccc(Nc2c3c(nc4ccccc24)CCC3)c1 | i | i | i | i | i
CN(CC(=O)Nc1ccccc1Br)C(=O)c1cc([N+](=O)[O-])ccc1N1CCOCC1 | i | i | i | i | i
CNC(=O)CS(=O)CC(=O)Nc1cc(OCCOC)c(Cl)cc1Cl (stereo not drawn) | i | i | i | i | i
OC1(c2ccc(Br)cc2)CN(c2ccccc2)C2=[N+]1CCS2 (stereo not drawn) | i | i | i | i | 93*
Cc1cc(C)nc(/N=C(\N)Nc2ccc(CC(=O)OC(C)C)cc2)n1 | i | i | i | i | i
O=C(O)c1ccn2c(C(=O)c3ccc(Cl)cc3)c(-c3ccccc3)cc2c1 | i | i | -6* | i | i
O=C(OCCN1CCN(c2ncc(C(F)(F)F)cc2Cl)CC1)c1ccc(F)cc1 | 10* | i | i | i | i
O=C(NC1CCCCC1)N1CCN(C(c2ccccc2)c2ccccc2)CC1 | i | i | -6* | i | i
CCCCN(CC)CCCNC(=O)c1cc2c(=O)[nH]c3ccccc3c2s1 | i | i | i | i | i
O=C1CCC(C(=O)O)N1 (stereo not drawn) | i | i | i | i | i
COc1cc(CNc2ccc3[nH]c(=O)[nH]c3c2)ccc1OCc1ccccc1Cl | 12* | i | i | i | i

Screening data as filed in PubChem.
